The sample as a whole holds a higher share of hits than the screen did.
Lung fibro prol: blocks proliferation of human lung fibroblasts | 85,000 compounds, 1.1% hits | LL 47 human lung fibroblast viability, ATP luminescence; active compounds read low | AID 719 | viability, % at 10 µM;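 active means viability at or below 50% in the single dose screen; inactive means viability above 50%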;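 further: compound exposure lasted 72 h before the ATP readout; 100% = median luminescence of untreated cell-only wells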
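test system = LL 47 human lung fibroblasts | amount = 1,150 fibroblasts seeded per well | medium = 15% FBS in IMEM | times = overnight cell rest, 72 h compound treatment at 37 °C | measured by = CellTiter-Glo luminescence measuring cellular ATP | read-out = viability percentage against median untreated-cell control | benchmarks = cell-only wells, no compound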
PTEN del growth: growth suppressors of cells with PTEN tumor suppressor deletion; HCT116 PTEN-null viability, CellTiter-Glo, 60 h; active compounds read low; viability, % at 10 µM; 140,000 compounds, 1.2% hits; AID 827;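 active means viability at or below a set limit, 4 SD under the median of all tested compounds, cut at about 3.7% in these data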;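 further: PTEN knockout HCT116 line with beta catenin targeted HCT116 as companion control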
bCat KO growth: beta-catenin-lacking colon tumor cell growth suppression; HCT116 beta-catenin knockout viability, CellTiter-Glo, 60 h; active compounds read low; viability, % at 10 µM; 140,000 compounds, 1.5% hits;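 active means viability at or under a set limit, the compound median less 4 SD, cut at about 6% in these data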;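 further: 0% = Hyamine 1622 control at 20 µM and 100% = untreated cell control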
HUVEC inhibit: inhibitors of human endothelial cell proliferation; HUVEC proliferation, CellTiter-Glo luminescence, 72 h; active compounds read low; AID 648; 86,000 compounds, 1.1% hits; viability, % at 10 µM (by protocol);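 active means viability at or below 30%; inactive means viability above 30%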;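 further: 100% = median luminescence of DMSO-only cell control wells on each plate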
H69AR inhibit: growth inhibitors of human H69AR lung tumor cells; viability, % at 10 µM; 85,000 compounds, 6% hits; H69AR lung tumor viability, ATP luminescence, 72 h; active compounds read low;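 active means viability at or below 40%; inactive means viability above 40%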;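 further: multidrug resistant small cell line overexpressing MRP-1 efflux transporter; 100% = mean luminescence of untreated control wells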
An asterisk follows results filed as active.

For O=[N+]([O-])c1ccccc1Sc1nccn1Cc1ccccc1 the results were PTEN del growth 99 and bCat KO growth 92.
Cc1cnn(-c2cc(N/N=C/c3ccccc3F)ncn2)c1 was read as PTEN del growth 2.6* and bCat KO growth 21.
Cc1nc2ccc(S(=O)(=O)Nc3ccccc3C)cc2s1 was read as Lung fibro prol 91, PTEN del growth 56, bCat KO growth 56, HUVEC inhibit 67 and H69AR inhibit 33*.
`CN1CCN(c2ccccc2NC(=O)c2ccc(OCc3ccccc3)cc2)CC1` gave Lung fibro prol 95, PTEN del growth 6, bCat KO growth 3.4* and HUVEC inhibit 17*.
Screening Cc1oc(-c2ccc(Cl)cc2)nc1CN1CCC(C(=O)NCc2cccs2)CC1 returned Lung fibro prol 105, PTEN del growth 66, bCat KO growth 68, HUVEC inhibit 56 and H69AR inhibit 94.
CN1CCN(c2ccccc2NC(=O)c2ccc(-c3ccccc3)cc2)CC1 was read as Lung fibro prol 87, PTEN del growth 28, bCat KO growth 47, HUVEC inhibit 48 and H69AR inhibit 33*.
Screening CN(C)Cc1cc(CCNC(=O)c2ccc(Cl)cc2)ccc1O returned Lung fibro prol 89, PTEN del growth 101, bCat KO growth 96, HUVEC inhibit 92 and H69AR inhibit 94.
N#Cc1nc(COc2ccc(-c3ccccc3)cc2)oc1NCCCN1CCOCC1 was read as Lung fibro prol 103, PTEN del growth 33, bCat KO growth 25, HUVEC inhibit 6.3* and H69AR inhibit 49.
CN(CC(=O)Nc1ccc(Cl)cc1)c1ccc(S(=O)(=O)N2CCCCC2)cc1[N+](=O)[O-] was read as PTEN del growth 26 and bCat KO growth 37.
For C=CCNC(=O)C1CC(=O)N(c2ccc(OCC(=O)Nc3ccc(Cl)c(C(F)(F)F)c3)cc2)C1 (configuration not stated) the results were Lung fibro prol 98, PTEN del growth 1.9*, bCat KO growth 1.9*, HUVEC inhibit 80 and H69AR inhibit 14*.
`CCOC(=O)c1sc(NCC2CCCO2)nc1C` (configuration not stated) gave Lung fibro prol 100, PTEN del growth 96, bCat KO growth 97, HUVEC inhibit 107 and H69AR inhibit 88.
For COc1ccc(OC)c(NS(=O)(=O)c2ccc(SC)cc2)c1 the results were Lung fibro prol 84, PTEN del growth 27, bCat KO growth 22, HUVEC inhibit 62 and H69AR inhibit 14*.
For Cc1sc2nc3c4ccccc4c(NCc4ccco4)nn3c(=O)c2c1C the results were Lung fibro prol 92, PTEN del growth 61, bCat KO growth 61, HUVEC inhibit 82 and H69AR inhibit 34*.
CCCCN(CCCC)S(=O)(=O)c1ccc(NC(=O)c2cccs2)cc1 was read as Lung fibro prol 88, PTEN del growth 7, bCat KO growth 8, HUVEC inhibit 78 and H69AR inhibit 26*.
CC(=O)[C@H]1[C@@H]2C(=O)N(c3cccc(Cl)c3)C(=O)[C@@H]2[C@H]2c3ccccc3C=CN21 was read as Lung fibro prol 102, PTEN del growth 91, bCat KO growth 90, HUVEC inhibit 103 and H69AR inhibit 87.
Screening COc1ccc2c(c1)CCc1c(C(=O)Nc3cc(C)n(Cc4ccc(Cl)cc4)n3)noc1-2 returned Lung fibro prol 60, PTEN del growth 87, bCat KO growth 91, HUVEC inhibit 52 and H69AR inhibit 5.3*.
CCOC(=O)c1sc(NC(=O)c2c(C)noc2C)c(C(=O)OCC)c1C was read as Lung fibro prol 91, HUVEC inhibit 81 and H69AR inhibit 38*.
For Cc1c(Cl)cccc1NC(=S)NNc1ncc(C(F)(F)F)cc1Cl the results were Lung fibro prol 96, PTEN del growth 68, bCat KO growth 69, HUVEC inhibit 50 and H69AR inhibit 16*.
For O=C(NC1CCCCC1)C(c1cccnc1)N(C(=O)CCl)c1cccc(Cl)c1 (configuration not stated) the results were PTEN del growth 3.1* and bCat KO growth 3.9*.
For COC(=O)c1ccc2c(c1)N(Cc1nc(-c3cccc(Cl)c3)oc1C)C(=O)C1CCCN21 (configuration not stated) the results were Lung fibro prol 85, HUVEC inhibit 83 and H69AR inhibit 68.

From PubChem BioAssay
